JNK3 inh = inhibitors of human JNK3 kinase. P53779. purified JNK3 kinase activity, HTS. inhibition, % at 8 µM. 60,000 tested, 0.61% active. AID 746; in the data active = inhibition above about 17%;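 note: 0% = DMSO and 100% = reference inhibitor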
Cdc25B block = inhibitors of human Cdc25B phosphatase. AID 368. P30305. 65,000 tested, 0.1% active. inhibition, %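 (compounds tested at 10 µM final in the well)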. recombinant Cdc25B, OMFP fluorescence Ex485/Em525; in the data active = inhibition above about 50%
Hsp90 inh = displaces geldanamycin probe from tumor Hsp90 | NCI-N417 lysate Hsp90, Cy3B-geldanamycin FP displacement | P07900 | AID 429 | inhibition, % at 30 µM | 64,000 tested, 0.35% active;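 active = inhibition above 50%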;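 note: 0% = tracer plus lysate wells and 100% = tracer alone without lysate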
SF1 activator = activators of human nuclear receptor SF-1. CHO-K1 Gal4-SF-1 LBD luciferase reporter; % increase over DMSO SF-1-specific signal. Q13285. 65,000 tested, 1.9% active. activation, % at 10 µM;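 active = activation above the mean activation of all tested compounds plus 3 SD, cut at about 50% in these data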
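Assay system: CHO-K1 cells co-transfected with Gal4 DBD–human SF-1 LBD, 5xGal4 luciferase reporter; doses: 10 µM only; incubation: 20 h compound exposure at 37 °C after 1 h cell settling; signal: luciferase light emission; evaluation: percent activation versus DMSO; repeats: one test per compound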
RORA act = activates the human nuclear receptor RORA; P35398; CHO-K1 Gal4-RORA LBD luciferase reporter, luminescence; percent increase over mock-subtracted basal signal; activation, % at 10 µM; 65,000 tested, 1.5% active; AID 560;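 active = activation above the mean of all tested compounds plus 3 SD, cut at about 49% in these data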;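 note: 0% = DMSO-treated RORA cells and 100% = added signal equal to DMSO minus mock-transfected cells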
Target sequence (P35398 whole entry, looked up, the tested form may be a part): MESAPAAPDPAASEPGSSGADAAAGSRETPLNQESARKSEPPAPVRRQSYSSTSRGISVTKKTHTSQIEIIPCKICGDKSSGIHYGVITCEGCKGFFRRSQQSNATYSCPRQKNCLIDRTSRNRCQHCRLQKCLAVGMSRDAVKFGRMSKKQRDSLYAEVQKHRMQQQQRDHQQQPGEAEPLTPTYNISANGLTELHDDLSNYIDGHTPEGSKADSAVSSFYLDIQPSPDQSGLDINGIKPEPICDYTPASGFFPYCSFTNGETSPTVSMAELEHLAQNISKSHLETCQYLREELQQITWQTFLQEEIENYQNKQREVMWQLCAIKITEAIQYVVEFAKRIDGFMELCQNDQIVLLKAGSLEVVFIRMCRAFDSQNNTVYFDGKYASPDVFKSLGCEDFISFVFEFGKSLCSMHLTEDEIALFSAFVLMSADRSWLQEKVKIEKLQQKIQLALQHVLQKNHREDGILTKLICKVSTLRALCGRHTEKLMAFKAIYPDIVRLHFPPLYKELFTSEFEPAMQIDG
DUSP1 inh = inhibitors of human MKP-1 phosphatase; P28562; recombinant MKP-1, OMFP hydrolysis fluorescence; inhibition, %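 (compounds tested at a single concentration somewhere between 10 and 100 µM)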; 65,000 tested, 0.15% active;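 active = inhibition above about 50%, limit read from the data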;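 note: 0% = DMSO max control wells and 100% = wells with enzyme stopped by NaOH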
Active calls of the source: *; x = no result given. Hits are enriched below; roughly 3.4% of the tested compounds scored in any of these assays.

SMILES	JNK3 inh	Cdc25B block	Hsp90 inh	SF1 activator	RORA act	DUSP1 inh
CCc1ccc2c(COC(=O)c3n[nH]c4ccccc34)cc(=O)oc2c1	21*	-4	-2	58*	28	26
COc1cc(NC(=O)CC(C)C)ccc1NC(=O)c1ccco1	-6	-6	-1	44	80*	5
Oc1c(C(c2ccco2)N2CCN(C(c3ccccc3)c3ccccc3)CC2)sc2ncnn12 (configuration not stated)	-2	-4	-7	30	9	42
CN(C)c1ccc(NC(=O)Nc2cccc(Cl)c2)cc1	-17	2	7	64*	3	1
COCCn1c(C)cc(C(=O)COC(=O)c2ccc3ncsc3c2)c1C	2	-5	-4	52*	27	-2
COc1ccc(N=c2oc3cc(O)ccc3cc2C(=O)NCC2CCCO2)c(OC)c1 (configuration not stated)	-1	7	-4	12	-14	10
COc1cccc(-c2nc(-c3ccccn3)no2)c1OC	-1	-1	-6	50*	15	3
COC(=O)C1C(=O)c2c([nH]c(C(=O)OC3CCCC3C)c2C)CC1C (configuration not stated)	1	-5	2	16	30	9
Cc1ccc(CSC2=Nc3ccccc3C3=NC(CC(=O)NCc4ccco4)C(=O)N23)cc1 (configuration not stated)	2	27	-7	37	11	44
COc1ccc(S(=O)(=O)Nc2ccc3c(c2)OCO3)cc1OC	-3	-10	51*	4	-12	-9
CCOC(=O)c1[nH]c(C)c(C(=O)Nc2cccc(Cl)c2C)c1C	-4	-3	-2	30	64*	8
CCCCNC(=O)c1cc2c(-c3ccc(Cl)cc3)nn(C)c2s1	-7	-5	-3	11	-14	5
CC(C)(C)n1ncc2c(=O)n(CC(=O)Nc3ccc(Cl)cc3)cnc21	5	-7	-4	-12	-18	-1
N#C/C(=C\c1ccc(O)c(O)c1)C(=O)c1ccc(O)c(O)c1	x	x	87*	x	x	x
O=c1[nH]c(Cn2nnc(-c3ccccc3)n2)nc2scc(-c3ccccc3)c12	-6	12	-6	-5	-31	24
COc1ccc(-c2nnc(SCC(=O)c3cc(C)n(Cc4cccs4)c3C)o2)cc1	-1	-9	-6	-12	7	22
COc1cccc(Cn2c(-c3nonc3N)nc3ccccc32)c1	3	15	-1	62*	13	6
O=C(c1cccnc1)N1CCN(C(=O)c2ccccc2F)CC1	2	-9	-2	11	7	2
N#Cc1c(N)nc(SCc2ccccn2)c(C#N)c1-c1cccs1	3	-1	0	-11	-13	-28
O=S1(=O)N=C(Nc2nc3c(s2)CCCC3)c2ccccc21	-1	-14	0	51*	96*	-6
Cc1cc(NCCN2CCOCC2)n2ncc(-c3ccccc3)c2n1	-6	11	-1	91*	66*	-6
CCOc1ccc(CNC(=O)C(CC)n2nc(C)n3c(cc4occc43)c2=O)cc1OC (configuration not stated)	1	14	-3	17	-12	10
C=CCN1CCc2c(cc(O)c(O)c2Br)[C@@H](c2ccccc2)C1	x	x	81*	x	x	x
c1ccc(Cn2c(-c3ccco3)nc3nc4ccccc4nc32)cc1	-2	-1	-17	82*	75*	-9
Cc1ccc(CNc2ccc(O)cc2)cc1	-11	0	56*	8	-8	0
SMILES	JNK3 inh	Cdc25B block	Hsp90 inh	SF1 activator	RORA act	DUSP1 inh
CNC(=O)OCc1cnc2ccc(OC)cc2c1COC(=O)NC	x	x	-2	x	x	x
O=C1c2ccccc2C(=O)C1c1ccncc1	51*	0	2	1	32	10
COc1cc(Cn2c(-c3nonc3N)nc3ccccc32)ccc1C	-5	-2	1	26	3	6
CCC(=O)Nc1c(C#N)c2nc3ccccc3nc2n1-c1ccccc1C	0	5	-6	10	-7	-2
Cc1nc2c(C(=O)N3CCCC3)c[nH]n2c(=O)c1Cc1ccc(F)cc1Cl	-5	-17	-6	8	-13	7
CCOC(=O)c1sc(-c2ccccc2)cc1N	5	-10	0	52*	49*	-9
COc1ccc(-n2nnnc2SCC(=O)Nc2ccc3c(c2)OCCO3)c(OC)c1	-3	-14	2	19	-1	102*
COc1ccc(-c2nc(-c3ccncc3)no2)cc1OC	-2	-14	-3	74*	68*	5
COc1ccc(Cc2nnc(NC(=O)c3cccs3)s2)cc1	1	4	0	15	51*	3
COc1cc(NS(=O)(=O)c2ccc([N+](=O)[O-])cc2[N+](=O)[O-])c2ncccc2c1	x	x	26	x	x	x
O=C(O)Cc1ccc(O)c(O)c1	x	x	35	x	x	x
Cc1ccccc1Cn1ccc(NC(=O)c2onc(C)c2Cl)n1	4	-11	0	11	87*	-13
COc1ccc(CC(=O)Nc2nccs2)cc1OC	x	-3	-9	x	x	15
CCC(c1nnc(SCc2nc3ccccc3s2)n1Cc1ccccc1)N(C)C (configuration not stated)	-1	-13	-7	61*	48	-4
COc1ccc(-c2cn3c(C)c(C(=O)NCCN4CCOCC4)sc3n2)cc1	-4	-9	-6	10	-11	26
COc1cccc(OC)c1C(=O)Nc1ccc(N2CCN(S(C)(=O)=O)CC2)cc1	1	2	12	-15	-18	-12
c1ccc(-c2noc(-c3ccc4ccccc4c3)n2)cc1	0	-11	5	-50	-24	-15
O=C(Nc1nccs1)c1cc(S(=O)(=O)N2CCOCC2)ccc1Cl	x	x	x	4	-19	x
O=C(NCCSc1ccccc1)c1cccnc1	8	-4	-4	62*	78*	5
CC(=O)Nc1ccc2nc(C3CCCCC3)[nH]c2c1	5	-3	2	28	5	-5
O=C(Nc1ccncc1)C1CCCN(S(=O)(=O)c2cccc3cccnc23)C1 (configuration not stated)	-14	3	0	36	57*	-2
O=C(Nc1nc(-c2nc3ccccc3s2)cs1)C1COc2ccccc2O1 (configuration not stated)	-1	-3	-2	55*	13	8
c1ccc(-c2nc(NCc3cccnc3)c3oc4ccccc4c3n2)cc1	-3	-1	-1	8	15	28
Cc1ccc(-c2noc(CSc3nnnn3C3CCCCC3)n2)cc1	-4	-10	-1	-30	10	-8
CCOc1ccc(C2Oc3nc(SC)nnc3-c3ccccc3N2C(C)=O)cc1OC (configuration not stated)	0	0	3	-10	12	0
CCCc1cc2c(=O)c(-c3ccccn3)coc2cc1OC	3	-4	0	76*	54*	21
CCOC(=O)c1sc(-c2ccc(OC)cc2)cc1N	1	1	-11	62*	44	18
